Source: ChEMBL document CHEMBL4229342, “Synthesis of novel proxyphylline derivatives with dual Anti-Candida albicans and anticancer activity” (Eur J Med Chem, 2018)
In brackets after ≈: the same amount, converted by molar mass.

Assays:
CCRF-CEM [1] = assay: Antiproliferative activity against human CCRF-CEM cells assessed as cell viability at 50 uM after 72 hrs by MTT assay; type: functional; details: read-out: Activity
Method in brief: (§1)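 MTT viability assay in CCRF-CEM and MCF-7 cells after 72 h exposure at 25, 50, 100 and 200 µM. Results are relative to control cells without inhibitor in 0.5% DMSO. Done in triplicate; values are means ± SD of three independent experiments.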

CCRF-CEM [2] = assay: Antiproliferative activity against human CCRF-CEM cells assessed as cell viability at 100 uM after 72 hrs by MTT assay; type: functional; details: read-out: Activity; method in brief: as §1
CCRF-CEM [3] = assay: Antiproliferative activity against human CCRF-CEM cells assessed as cell viability at 200 uM after 72 hrs by MTT assay; type: functional; details: read-out: Activity; method in brief: as §1
MCF7 [4] = assay: Antiproliferative activity against human MCF7 cells assessed as cell viability at 25 uM after 72 hrs by MTT assay; type: functional; details: MCF7, 72 h, read-out: Activity; method in brief: as §1
MCF7 [5] = assay: Antiproliferative activity against human MCF7 cells assessed as cell viability at 50 uM after 72 hrs by MTT assay; type: functional; details: MCF7, 72 h, read-out: Activity; method in brief: as §1
MCF7 [6] = assay: Antiproliferative activity against human MCF7 cells assessed as cell viability at 100 uM after 72 hrs by MTT assay; type: functional; details: MCF7, 72 h, read-out: Activity; method in brief: as §1
MCF7 [7] = assay: Antiproliferative activity against human MCF7 cells assessed as cell viability at 200 uM after 72 hrs by MTT assay; type: functional; details: MCF7, 72 h, read-out: Activity; method in brief: as §1
Candida albicans [8] = assay: Growth inhibition of Candida albicans ATCC 90028 at 16 ug/ml incubated for 18 hrs at 35 degC by broth microdilution method relative to control; type: functional; details: ATCC 90028, 18 h, read-out: GI
Candida albicans [9] = assay: Growth inhibition of Candida albicans ATCC 90028 at 16 ug/ml incubated for 48 hrs at 35 degC by broth microdilution method relative to control; type: functional; details: ATCC 90028, 48 h, read-out: GI
Candida albicans [10] = assay: Growth inhibition of Candida albicans ATCC 90028 at 8 ug/ml incubated for 18 hrs at 35 degC by broth microdilution method relative to control; type: functional; details: ATCC 90028, 18 h, read-out: GI
Candida albicans [11] = assay: Growth inhibition of Candida albicans ATCC 90028 at 8 ug/ml incubated for 48 hrs at 35 degC by broth microdilution method relative to control; type: functional; details: ATCC 90028, 48 h, read-out: GI
Candida albicans [12] = assay: Growth inhibition of Candida albicans ATCC 90028 at 8 ug/ml incubated for 4 hrs at 35 degC by broth microdilution method relative to control; type: functional; details: ATCC 90028, 4 h, read-out: GI
Candida albicans [13] = assay: Growth inhibition of Candida albicans ATCC 90028 at 2 ug/ml incubated for 18 hrs at 35 degC by broth microdilution method relative to control; type: functional; details: ATCC 90028, 18 h, read-out: GI
Candida albicans [14] = assay: Growth inhibition of Candida albicans ATCC 90028 at 2 ug/ml incubated for 4 hrs at 35 degC by broth microdilution method relative to control; type: functional; details: ATCC 90028, 4 h, read-out: GI
Candida albicans [15] = assay: Growth inhibition of Candida albicans ATCC 90028 at 1 ug/ml incubated for 18 hrs at 35 degC by broth microdilution method relative to control; type: functional; details: ATCC 90028, 18 h, read-out: GI
Candida albicans [16] = assay: Growth inhibition of Candida albicans ATCC 90028 at 1 ug/ml incubated for 4 hrs at 35 degC by broth microdilution method relative to control; type: functional; details: ATCC 90028, 4 h, read-out: GI
Candida albicans [17] = assay: Growth inhibition of Candida albicans ATCC 90028 at 0.5 ug/ml incubated for 18 hrs at 35 degC by broth microdilution method relative to control; type: functional; details: ATCC 90028, 18 h, read-out: GI
Candida albicans [18] = assay: Growth inhibition of Candida albicans ATCC 90028 at 0.5 ug/ml incubated for 4 hrs at 35 degC by broth microdilution method relative to control; type: functional; details: ATCC 90028, 4 h, read-out: GI
Candida albicans [19] = assay: Growth inhibition of Candida albicans ATCC 90028 at 0.25 ug/ml incubated for 18 hrs at 35 degC by broth microdilution method relative to control; type: functional; details: ATCC 90028, 18 h, read-out: GI
Candida albicans [20] = assay: Growth inhibition of Candida albicans ATCC 90028 at 0.25 ug/ml incubated for 4 hrs at 35 degC by broth microdilution method relative to control; type: functional; details: ATCC 90028, 4 h, read-out: GI
Candida albicans [21] = assay: Growth inhibition of Candida albicans ATCC 90028 at 0.125 ug/ml incubated for 18 hrs at 35 degC by broth microdilution method relative to control; type: functional; details: ATCC 90028, 18 h, read-out: GI
Candida albicans [22] = assay: Growth inhibition of Candida albicans ATCC 90028 at 0.125 ug/ml incubated for 4 hrs at 35 degC by broth microdilution method relative to control; type: functional; details: ATCC 90028, 4 h, read-out: GI
Candida albicans [23] = assay: Growth inhibition of Candida albicans ATCC 90028 at 0.0625 ug/ml incubated for 18 hrs at 35 degC by broth microdilution method relative to control; type: functional; details: ATCC 90028, 18 h, read-out: GI
Candida albicans [24] = assay: Growth inhibition of Candida albicans ATCC 90028 at 0.0625 ug/ml incubated for 4 hrs at 35 degC by broth microdilution method relative to control; type: functional; details: ATCC 90028, 4 h, read-out: GI
Candida albicans [25] = assay: Growth inhibition of Candida albicans ATCC 90028 at 0.0313 ug/ml incubated for 18 hrs at 35 degC by broth microdilution method relative to control; type: functional; details: ATCC 90028, 18 h, read-out: GI
Candida albicans [26] = assay: Growth inhibition of Candida albicans ATCC 90028 at 0.0313 ug/ml incubated for 4 hrs at 35 degC by broth microdilution method relative to control; type: functional; details: ATCC 90028, 4 h, read-out: GI
Candida albicans [27] = assay: Fungicidal activity against Candida albicans ATCC 90028 assessed as log reduction in cell viability at 16 ug/ml after 48 hrs at 35 degC; type: functional
Method in brief: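 MFC assay on C. albicans ATCC 90028 following M27-A3, at the molar equivalent of 16 µg/mL. CFU of treated cells were compared with CFU of the untreated inoculum. Activity is given as lg R = lg CFU/mL control − lg CFU/mL treated, and lg R ≥3 was defined as fungicidal. Values are means of two independent experiments.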

Candida albicans [28] = assay: Fungicidal activity against Candida albicans ATCC 90028 assessed as drug level causing 3 fold reduction in bacterial count after 48 hrs at 35 degC; type: functional; details: ATCC 90028, 48 h
Candida albicans [29] = assay: Antifungal activity against Candida albicans ATCC 90028 assessed as reduction in cell viability at 1022.5 to 0.06 uM after 48 hrs in presence of ergosterol by XTT assay; type: functional; details: ATCC 90028, 48 h
[30] = Toxicity in Galleria mellonella larvae infected with Candida albicans ATCC 90028 infected with 20 uM compound pre-treated cell suspensions assessed as survival incubated in dark for 144 hrs at 30 degC and measured every 24 hrs; type: organism-based; details: in vivo
Vero [31] = assay: Cytotoxicity in African green monkey Vero cells up to 64 ug/ml incubated for 3 to 18 hrs by XTT assay; type: cell-based; details: chlorocebus sabaeus
Vero [32] = assay: Cytotoxicity in African green monkey Vero cells at 256 ug/ml incubated for 3 to 18 hrs by XTT assay; type: cell-based; details: chlorocebus sabaeus
Candida albicans [33] = assay: Inhibition of cell adhesion of Candida albicans ATCC 90028 to African green monkey Vero cells at 2 ug/ml relative to untreated control; type: functional; details: ATCC 90028, Vero
Candida albicans [34] = assay: Inhibition of cell adhesion of Candida albicans ATCC 90028 to African green monkey Vero cells at 0.0625 ug/ml relative to untreated control; type: functional; details: ATCC 90028, Vero
Candida albicans [35] = assay: Inhibition of cell adhesion of Candida albicans ATCC 90028 to African green monkey Vero cells at 16 ug/ml relative to untreated control; type: functional; details: ATCC 90028, Vero
Candida albicans [36] = assay: Inhibition of biofilm formation of Candida albicans ATCC 90028 after 48 hrs by XTT assay; type: functional, organism-based; details: ATCC 90028, 48 h

SMILES | viability at 50 µM (CCRF-CEM [1]) | viability at 100 µM (CCRF-CEM [2]) | viability at 200 µM (CCRF-CEM [3]) | viability at 25 µM (MCF7 [4]) | viability at 50 µM (MCF7 [5]) | viability at 100 µM (MCF7 [6]) | viability at 200 µM (MCF7 [7]) | inhibition of growth at 16 µg/mL (Candida albicans [8]) | inhibition of growth at 16 µg/mL (Candida albicans [9]) | inhibition of growth at 8 µg/mL (Candida albicans [10]) | inhibition of growth at 8 µg/mL (Candida albicans [11]) | inhibition of growth at 8 µg/mL (Candida albicans [12]) | inhibition of growth at 2 µg/mL (Candida albicans [13]) | inhibition of growth at 2 µg/mL (Candida albicans [14]) | inhibition of growth at 1 µg/mL (Candida albicans [15]) | inhibition of growth at 1 µg/mL (Candida albicans [16]) | inhibition of growth at 0.5 µg/mL (Candida albicans [17]) | inhibition of growth at 0.5 µg/mL (Candida albicans [18]) | inhibition of growth at 0.25 µg/mL (Candida albicans [19]) | inhibition of growth at 0.25 µg/mL (Candida albicans [20]) | other results
CC(Cn1cnc2c1c(=O)n(C)c(=O)n2C)OCc1cn(CCCn2nc3c(Br)c(Br)c(Br)c(Br)c3n2)nn1 (configuration not stated) | 0% | 0% | 0% | 58.3% | 59.8% | 59.1% | 53.7% | 100% | 100% | 100% | 99.9% | 99.1% | 99.9% | 99.1% | 99.4% | 99.1% | 99.2% | 99.1% | 99.4% | 99.1% | inhibition of growth at 0.125 µg/mL (Candida albicans [21]): 99.1%; inhibition of growth at 0.125 µg/mL (Candida albicans [22]): 99%; inhibition of growth at 0.0625 µg/mL (Candida albicans [23]): 99.2%; inhibition of growth at 0.0625 µg/mL (Candida albicans [24]): 99%; inhibition of growth at 0.0313 µg/mL (Candida albicans [25]): 99.1%; inhibition of growth at 0.0313 µg/mL (Candida albicans [26]): 99.1%; log(activity) (Candida albicans [27]): 8; MFC (Candida albicans [28]): 5 µM (≈ 3.97 µg/mL); MIC (Candida albicans [29]): 8 µM; survival at 24 h, 20 µM [30]: 90 to 100%; Activity (Vero [31]): Non-Toxic; Activity (Vero [32]): Toxic; inhibition at 2 µg/mL (Candida albicans [33]): 89%; inhibition at 0.0625 µg/mL (Candida albicans [34]): 89%; inhibition at 16 µg/mL (Candida albicans [35]): 100%; IC50 (Candida albicans [36]): 20 µM
CC(CN1c2ccccc2Sc2ccccc21)OC(=O)OC(C)Cn1cnc2c1c(=O)n(C)c(=O)n2C (configuration not stated) | 7.9% | 0% | 0% | 58.8% | 38.3% | 27.1% | 20.8% | 100% | 100% | 100% | 100% | 100% | 100% | 99.5% | 100% | 99.5% | 99.9% | 99.1% | 99.9% | 99% | inhibition of growth at 0.125 µg/mL (Candida albicans [21]): 99.9%; inhibition of growth at 0.125 µg/mL (Candida albicans [22]): 99.1%; inhibition of growth at 0.0625 µg/mL (Candida albicans [23]): 99.7%; inhibition of growth at 0.0625 µg/mL (Candida albicans [24]): 99.1%; inhibition of growth at 0.0313 µg/mL (Candida albicans [25]): 99.6%; inhibition of growth at 0.0313 µg/mL (Candida albicans [26]): 99.2%; log(activity) (Candida albicans [27]): 8; MFC (Candida albicans [28]): 15 µM (≈ 7.82 µg/mL); MIC (Candida albicans [29]): 38 µM; survival at 24 h, 20 µM [30]: 90 to 100%; Activity (Vero [31]): Non-Toxic; Activity (Vero [32]): Toxic; inhibition at 2 µg/mL (Candida albicans [33]): 89%; inhibition at 0.0625 µg/mL (Candida albicans [34]): 89%; inhibition at 16 µg/mL (Candida albicans [35]): 100%; IC50 (Candida albicans [36]): 248 µM
